What is called IC50 is the point on the concentration scale where inhibition reaches its midpoint. A lower IC50 goes with greater potency in that assay.

The structures appear in SMILES notation.

One test relates to A549. The test is described as follows: Cytotoxicity against A549 tumor cell line determined by WST-1 assay. The settings on record: Homo sapiens. It is filed as functional, cell-based. An outline of the steps: (§1)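 Cells exposed to drug for 72 h; surviving cells measured colorimetrically with soluble tetrazolium WST-1. IC50 is the mean of triplicate determinations. HT29 and A549 sourced from ATCC. T24r was derived from T24 bladder carcinoma by prolonged exposure to vinorelbine, PE1001 and doxorubicin, and is multidrug resistant through Pg-P overexpression. A549 is resistant through MRP overexpression.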
In general terms: Tetrazolium assays rely on reduction of a dye to a coloured formazan, in cell work by metabolically active cells.

Test [1] deals with T1, DNA topoisomerase 1 (Homo sapiens) (UniProt P11387).
T1 sequence (whole entry): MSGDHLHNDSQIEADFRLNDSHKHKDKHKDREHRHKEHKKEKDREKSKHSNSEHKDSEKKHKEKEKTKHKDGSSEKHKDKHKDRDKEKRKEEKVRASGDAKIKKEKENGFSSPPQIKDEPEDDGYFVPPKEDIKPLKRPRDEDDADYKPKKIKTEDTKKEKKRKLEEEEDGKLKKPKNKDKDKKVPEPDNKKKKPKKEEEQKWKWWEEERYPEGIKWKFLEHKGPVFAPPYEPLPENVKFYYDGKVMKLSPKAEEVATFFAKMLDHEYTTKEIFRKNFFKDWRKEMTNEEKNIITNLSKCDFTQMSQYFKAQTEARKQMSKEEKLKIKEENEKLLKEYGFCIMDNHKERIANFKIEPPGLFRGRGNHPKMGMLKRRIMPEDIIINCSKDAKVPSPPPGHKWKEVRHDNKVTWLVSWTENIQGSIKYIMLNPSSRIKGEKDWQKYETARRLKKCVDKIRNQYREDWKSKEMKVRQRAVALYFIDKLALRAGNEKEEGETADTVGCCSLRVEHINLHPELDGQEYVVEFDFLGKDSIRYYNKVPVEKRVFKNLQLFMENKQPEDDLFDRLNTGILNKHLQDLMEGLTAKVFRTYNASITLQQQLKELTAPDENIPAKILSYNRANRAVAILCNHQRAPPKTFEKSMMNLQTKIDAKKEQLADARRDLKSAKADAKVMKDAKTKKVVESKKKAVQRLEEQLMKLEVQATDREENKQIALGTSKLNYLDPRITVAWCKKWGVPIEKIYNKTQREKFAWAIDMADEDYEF
As to the kind of experiment: Stimulation of pKMp27 DNA cleavage by human DNA topoisomerase I in presence of 0.1 uM of compound. In short, it runs like this: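 Human Topo I incubated with supercoiled plasmid pKMp27 DNA and 0.1 µM drug. Products resolved on agarose gel containing ethidium bromide. Nicked DNA fraction quantified and stimulation calculated as (N−N0)/N0, where N and N0 are the nicked fractions with and without drug. Values compiled from quantitative analysis of three gels.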

For a further test, the system named is HT-29. The test is described as follows: Cytotoxicity against HT-29 tumor cell line determined by WST-1 assay. It is filed as functional, cell-based. The settings on record: Homo sapiens. An outline of the steps: as §1
A further test relates to T-24. The test is described as follows: Cytotoxicity against T24 tumor cell line determined by WST-1 assay. It counts as functional, cell-based. The settings on record: Homo sapiens. In short, it runs like this: as §1

Regarding `CC[C@@]1(O)CC(=O)OCc2c1cc1n(c2=O)Cc2cc3cc(F)c(F)cc3nc2-1` [DIFLOMOTECAN], the IC50 was 3.4 nM in the test with A549, 8.4 nM in the test with HT-29 and 0.4 nM in the test on T-24. Further, the Stimulation in test [1] is 32.

As for `CC[C@@]1(O)CC(=O)OCc2c1cc1n(c2=O)Cc2cc3ccccc3nc2-1` [HOMOCAMPTOTHECIN], the IC50 in the test on A549 was determined as 26 nM; with HT-29, 30 nM; in the test with T-24 it was 3.3 nM. In addition, the Stimulation in test [1] was 21.

For the molecule `CC[C@@]1(O)CC(=O)OCc2c1cc1n(c2=O)Cc2cc3ccc(F)cc3nc2-1`, the half-inhibitory concentration (IC50) in the test on A549 was 2.9 nM; in the test on HT-29 it was 11 nM; in the test on T-24, 0.17 nM. Moreover, the Stimulation in test [1] came to 29.

For `CC[C@@]1(O)CC(=O)OCc2c1cc1n(c2=O)Cc2cc3cccc(F)c3nc2-1`, the results for the IC50 with A549, in the test on HT-29 and in the test with T-24 were 130 nM, 190 nM and 22 nM, respectively. The Stimulation in test [1] is 7.3.

For the molecule `CC[C@@]1(O)CC(=O)OCc2c1cc1n(c2=O)Cc2cc3cc(F)ccc3nc2-1`, the IC50 with A549 came out at 22 nM; in the test on HT-29, 27 nM; in the test with T-24, 4.5 nM. Further, the Stimulation in test [1] is 17.

`CC[C@@]1(O)CC(=O)OCc2c1cc1n(c2=O)Cc2cc3c(F)cccc3nc2-1`: the half-inhibitory concentration (IC50) in the test with A549 worked out at 17 nM; with HT-29, 20 nM; with T-24 it was 1.6 nM. Further, in test [1], the Stimulation was 18.

As for `CC[C@@]1(O)CC(=O)OCc2c1cc1n(c2=O)Cc2cc3c(F)cc(F)cc3nc2-1`, the figures for the IC50 in the test on A549, in the test on HT-29 and in the test on T-24 were 1.9 nM, 10 nM and 0.32 nM, respectively. Besides, in test [1], the Stimulation turned out to be 30.

For the molecule `CC[C@@]1(O)C(=O)OCc2c1cc1n(c2=O)Cc2cc3ccccc3nc2-1` [CAMPTOTHECIN], the IC50 in the test on A549 is 67 nM; in the test with HT-29, 80 nM; in the test on T-24 it was 88 nM. The Stimulation in test [1] worked out at 8.2.
